Experimental data gathered from unrelated publications.
Each line is one published result; the experiments were not run side by side.
Target: Vascular endothelial growth factor receptor 3 (FLT4, Homo sapiens, UniProt P35916)

| Structure (SMILES) | test | setting | endpoint | result |
| --- | --- | --- | --- | --- |
| COc1cc(Cl)c(C(=O)N[C@@H](CN[C@H]2CC[C@@H](N)CC2)Cc2ccc(C#N)cc2)cc1-c1ccc(CN[C@H](C)c2ccc(C)cc2)o1 | enzyme activity, inhibitor | 1 µM | remaining activity | 93% |
| CCCOc1ccc(OC)c(F)c1C(=O)c1ccc(C(=O)N[C@@H]2CNC[C@H]2NC(=O)c2ccc3[nH]ncc3c2)cc1 | enzyme activity, inhibitor | 10 µM | remaining activity | 8% |
| CCOc1cc(-c2nncn2C)ccc1Nc1ncc2cc(C)nc(NCC(C)(C)C)c2n1 | enzyme activity, inhibitor, FRET | 1 µM | inhibition | 23% |
| CC(=O)C1=C(C)N(c2cccc(C(F)(F)F)c2)C(=O)N[C@@H]1c1ccc(C#N)nc1 | cell-free assay, competition with immobilised ligand | 1 µM | remaining binding | 100% |
| COc1cc2nccc(Oc3ccc(NC(=O)c4c5n(n(-c6ccc(F)cc6)c4=O)CCCC5)cc3)c2cc1OC | enzyme activity, inhibitor | 0.1 µM | inhibition | 47% |
| CC(C)(O)[C@H]1CC[C@H](Nc2ccc3ncc(-c4cccc(C(F)(F)F)c4)n3n2)CC1 | enzyme activity, inhibitor | 1 µM | remaining activity | 83.5% |
| CC[C@H](CO)Nc1nc(NCc2ccccc2)c2ncn(C(C)C)c2n1 | cell-free assay | 0.5 µM | remaining signal | 94% |
| N#CC1(c2ccccn2)CCN(Cc2cc(C(=O)N3CCCC3)c(=O)n3ccccc23)CC1 | cell-free assay, competition with immobilised ligand | 1 µM | remaining binding | 86% |
| COc1cc2ncnc(Nc3ccc(Oc4ccccc4)cc3C)c2cc1OC | enzyme activity, inhibitor | 1 µM | inhibition | 17% |
| N#CCCc1ccc2c(c1)-c1[nH]c3ccc([N+](=O)[O-])cc3c1CC(=O)N2 | cell-free assay | 0.5 µM | remaining signal | 66.5% |
| O=C(N[C@H]1CCCCC/C=C\C2C[C@@]2(C(=O)O)NC(=O)[C@@H]2C[C@@H](Oc3ccncc3)CN2C1=O)OC1CCCC1 (some centres unmarked) | cell-free assay, competition with immobilised ligand | 1 µM | remaining binding | 93% |
| O=C1Nc2ccc(Cl)cc2C1=Cc1cc(Cl)c(O)c(Cl)c1 | cell-free assay | 0.5 µM | remaining signal | 87.3% |
| Cc1sc(C(=O)NC2COC2)cc1-n1cc(NC(=O)Nc2c(F)cccc2Cl)cn1 | enzyme activity, inhibitor | 10 µM | remaining activity | 79.2% |
| CNC(=O)c1cc(Oc2ccc(NC(=O)Nc3ccc(Cl)c(C(F)(F)F)c3)cc2)ccn1 | cell-free assay | 0.5 µM | remaining signal | 43% |
| CN(C(=O)c1ccccc1)c1cc(N(C)c2ccc3c(c2)CCc2ccc(C(=O)NCCN4CCOCC4)cc2C3=O)ccc1F | cell-free assay, competition with immobilised ligand | 1 µM | remaining binding | 87% |
| Nc1ncnc2occ(-c3ccc(NC(=O)Nc4cc(C(F)(F)F)ccc4F)cc3)c12 | cell-free assay | 20 µM | remaining signal | 0% |
| CC(C)(O)c1cncc(-c2nc3ccc(F)cc3n2C2CC2)c1 | cell-free assay, competition with immobilised ligand | 1 µM | remaining binding | 100% |
| CCCS(=O)(=O)Nc1ccc(F)c(C(=O)c2c[nH]c3ncc(-c4ccc(Cl)cc4)cc23)c1F | enzyme activity, inhibitor | 1 µM | inhibition | < 10% |
| O=C(Nc1cccnn1)N1CCC(=Cc2cccc(Oc3ccc(C(F)(F)F)cn3)c2)CC1 | cell-free assay, competition with immobilised ligand | 1 µM | remaining binding | 80% |
| CC(C)(C)c1nc2c(s1)c1nc(N)ncc1c1ccc(NS(=O)(=O)c3c(F)cccc3F)c(F)c12 | enzyme activity, inhibitor, radiometric | 1 µM | remaining activity | 76% |
